Results as given in publication PMC9378630 (Chemmedchem, 2022).
Several values for one entry are separate records, joined by “and”; a condition that tells them apart may be missing. Equal entries are not always repeated. Where two headings read alike, the source gives them in different places.

Key:
human SLO3 and LRRC52 = target: T1, human SLO3 and LRRC52 (Homo sapiens, UniProt A8MYU2); type: cell-based; settings: for hSLO3 current in the presence of compound, % of control: 10 μM, +60 mV, n=5 cells, mean±SD in text; for inhibition at 10 µM: HEK293, read-out: Inhibition at 10 μM [%] hSlo3
T1 sequence (A8MYU2 1-1149): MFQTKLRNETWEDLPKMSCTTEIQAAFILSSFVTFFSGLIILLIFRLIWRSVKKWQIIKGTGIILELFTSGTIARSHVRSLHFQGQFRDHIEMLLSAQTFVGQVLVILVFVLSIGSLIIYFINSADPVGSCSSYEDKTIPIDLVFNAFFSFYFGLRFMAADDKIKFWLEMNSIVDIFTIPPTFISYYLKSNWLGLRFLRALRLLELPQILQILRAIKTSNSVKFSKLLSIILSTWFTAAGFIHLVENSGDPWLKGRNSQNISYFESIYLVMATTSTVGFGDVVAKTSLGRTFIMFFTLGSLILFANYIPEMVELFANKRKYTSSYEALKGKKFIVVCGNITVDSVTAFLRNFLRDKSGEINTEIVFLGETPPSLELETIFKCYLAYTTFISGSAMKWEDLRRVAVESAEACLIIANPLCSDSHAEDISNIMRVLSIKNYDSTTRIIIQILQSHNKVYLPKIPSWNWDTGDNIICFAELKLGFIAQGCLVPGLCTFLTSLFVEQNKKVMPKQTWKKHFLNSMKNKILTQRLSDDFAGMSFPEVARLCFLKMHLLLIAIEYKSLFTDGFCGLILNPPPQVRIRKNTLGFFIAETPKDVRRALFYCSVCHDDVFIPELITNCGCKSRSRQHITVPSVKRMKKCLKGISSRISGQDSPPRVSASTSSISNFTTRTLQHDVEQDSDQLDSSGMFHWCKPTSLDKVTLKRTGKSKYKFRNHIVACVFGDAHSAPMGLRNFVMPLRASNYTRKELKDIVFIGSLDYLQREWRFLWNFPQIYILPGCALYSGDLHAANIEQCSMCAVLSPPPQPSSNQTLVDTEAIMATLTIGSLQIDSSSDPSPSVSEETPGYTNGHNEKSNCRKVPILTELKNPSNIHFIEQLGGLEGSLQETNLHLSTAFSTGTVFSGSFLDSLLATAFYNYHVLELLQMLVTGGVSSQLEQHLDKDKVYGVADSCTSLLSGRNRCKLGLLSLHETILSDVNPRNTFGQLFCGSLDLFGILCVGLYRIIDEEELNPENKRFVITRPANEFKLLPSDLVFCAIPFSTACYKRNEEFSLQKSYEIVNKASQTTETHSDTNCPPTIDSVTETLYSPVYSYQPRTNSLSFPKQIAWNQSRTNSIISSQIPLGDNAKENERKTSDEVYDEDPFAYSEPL
T1 sequence (Q8N7C0 24-313 partner): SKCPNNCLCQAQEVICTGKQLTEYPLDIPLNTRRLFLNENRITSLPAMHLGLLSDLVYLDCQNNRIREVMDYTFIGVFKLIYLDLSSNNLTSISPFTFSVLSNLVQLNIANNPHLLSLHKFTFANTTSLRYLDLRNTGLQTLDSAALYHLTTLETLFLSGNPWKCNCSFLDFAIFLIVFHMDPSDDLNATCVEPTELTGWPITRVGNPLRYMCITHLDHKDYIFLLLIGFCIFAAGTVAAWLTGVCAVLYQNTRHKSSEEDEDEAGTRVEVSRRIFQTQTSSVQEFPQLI

CatSper [1] = target: T2, CatSper (Homo sapiens, UniProt Q7RTX7+Q86XQ3+Q8NEC5+Q96P56); assay: Progesterone-induced calcium uptake; type: cell-based
hCav1.2 = hCav1.2 (Homo sapiens, UniProt Q13936); assay: hCav1.2 FLIPR assay in stably expressing cell line; type: cell-based; settings: read-out: Inhibition at 10 μM [%] hCav1.2
hERG = hERG (Homo sapiens, UniProt Q12809); assay: hERG manual patch-clamp in HEK293 cells; type: cell-based; settings: HEK293 cells expressing hERG
[2] = AlamarBlue cytotoxicity assay in human sperm; type: cell-based; settings: human, human sperm
Method in brief: (§1)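 Sperm isolated by centrifugation: liquefied at 37 °C, HTF-washed twice, 800×g, resuspended in Low/Low (low pH/low K+) buffer. Mixed with test compound (2.2x in Low/Low). 8 half-log concentrations, 100 μM to 32 nM final, in duplicate. AlamarBlue at 37 °C, 560/590 nm fluorescence every 15 min over 3 h. IC50 from concentration-response fit.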

[3] = AlamarBlue cytotoxicity assay in IMR-90 fibroblasts; type: cell-based, human; settings: human, IMR-90 lung fibroblast cells
Method in brief: (§2)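 IMR-90 lung fibroblasts cultured 2 weeks in EMEM + 10% FBS, split 2–4 days before use, trypsin-EDTA detached and resuspended in culture medium. Added to test compound (2.2x in Low/Low buffer). 8 half-log concentrations, 100 μM to 32 nM final, in duplicate. AlamarBlue added, 37 °C, fluorescence 560/590 nm read every 30 min over 7 h. IC50 from concentration-response fit.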

hNav1.5 = hNav1.5 (Homo sapiens, UniProt Q14524); assay: hNav1.5 manual patch-clamp in CHO cells; type: cell-based; settings: read-out: Inhibition at 10 μM [%] hNav1.5
human sperm [4] = assay: CASA: PGE1-induced hyperactivated motility; type: cell-based; settings: 100 nM compound, 100 nM PGE1, HAM measured after 4 h
CatSper [5] = target: T2, CatSper; assay: Whole cell patch clamp electrophysiology of ICatSper in human sperm; type: cell-based; settings: for Inhibition (block) of the inward ICatSper: 10 μM compound, human sperm, CsDVF
Method in brief: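 Swim-up sperm, seal at cytoplasmic droplet in HS buffer (pH 7.4), 12–18 MΩ pipettes with CsDVF internal. Break-in by 1 ms 450 mV pulses. Control current in CsDVF bath, then 10 μM compound for ~8–10 s. Ramp −80 to +80 mV from 0 mV every 3 s. Current density at ±80 mV, room temperature. Washout with CsDVF.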

IMR‐90 fibroblasts = assay: AlamarBlue cytotoxicity assay in IMR-90 fibroblasts; type: cell-based, human; settings: at concentrations fully inhibiting CatSper; AlamarBlue, 2 h
Method in brief: as §2

human sperm [6] = assay: CASA: progesterone-induced hyperactivated motility; type: cell-based; settings: 10 μM compound, 100 nM progesterone, HAM measured after 4 h
human sperm [7] = assay: Computer-aided sperm analysis; type: cell-based; settings: 10 μM, 4 h incubation with human sperm
Method in brief: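 Motile sperm selected by swim-up into bicarbonate-free HAM's-F10 (37 °C, 5% CO2, 1 h), ≥10×10^6 cells/mL. Incubated 4 h with increasing test compound concentrations. CASA at 37 °C gives total and progressive motility from VAP, VSL, VCL, LIN and STR, as % of population. ≥10 fields/≥200 cells. Mean±SEM of ≥3 experiments; one-way ANOVA with Dunnett's test.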

CatSper [8] = target: T2, CatSper; settings: reported previously; cited from earlier work
human sperm [9] = assay: AlamarBlue cytotoxicity assay in human sperm; type: cell-based; settings: human sperm and IMR‐90 fibroblasts
Method in brief: as §1

[10] = read-out: Inhibition (block) of the inward ICatSper
[11] = read-out: Inhibition at 10 μM [%] CatSper

hERG, sequence (Q12809 whole entry): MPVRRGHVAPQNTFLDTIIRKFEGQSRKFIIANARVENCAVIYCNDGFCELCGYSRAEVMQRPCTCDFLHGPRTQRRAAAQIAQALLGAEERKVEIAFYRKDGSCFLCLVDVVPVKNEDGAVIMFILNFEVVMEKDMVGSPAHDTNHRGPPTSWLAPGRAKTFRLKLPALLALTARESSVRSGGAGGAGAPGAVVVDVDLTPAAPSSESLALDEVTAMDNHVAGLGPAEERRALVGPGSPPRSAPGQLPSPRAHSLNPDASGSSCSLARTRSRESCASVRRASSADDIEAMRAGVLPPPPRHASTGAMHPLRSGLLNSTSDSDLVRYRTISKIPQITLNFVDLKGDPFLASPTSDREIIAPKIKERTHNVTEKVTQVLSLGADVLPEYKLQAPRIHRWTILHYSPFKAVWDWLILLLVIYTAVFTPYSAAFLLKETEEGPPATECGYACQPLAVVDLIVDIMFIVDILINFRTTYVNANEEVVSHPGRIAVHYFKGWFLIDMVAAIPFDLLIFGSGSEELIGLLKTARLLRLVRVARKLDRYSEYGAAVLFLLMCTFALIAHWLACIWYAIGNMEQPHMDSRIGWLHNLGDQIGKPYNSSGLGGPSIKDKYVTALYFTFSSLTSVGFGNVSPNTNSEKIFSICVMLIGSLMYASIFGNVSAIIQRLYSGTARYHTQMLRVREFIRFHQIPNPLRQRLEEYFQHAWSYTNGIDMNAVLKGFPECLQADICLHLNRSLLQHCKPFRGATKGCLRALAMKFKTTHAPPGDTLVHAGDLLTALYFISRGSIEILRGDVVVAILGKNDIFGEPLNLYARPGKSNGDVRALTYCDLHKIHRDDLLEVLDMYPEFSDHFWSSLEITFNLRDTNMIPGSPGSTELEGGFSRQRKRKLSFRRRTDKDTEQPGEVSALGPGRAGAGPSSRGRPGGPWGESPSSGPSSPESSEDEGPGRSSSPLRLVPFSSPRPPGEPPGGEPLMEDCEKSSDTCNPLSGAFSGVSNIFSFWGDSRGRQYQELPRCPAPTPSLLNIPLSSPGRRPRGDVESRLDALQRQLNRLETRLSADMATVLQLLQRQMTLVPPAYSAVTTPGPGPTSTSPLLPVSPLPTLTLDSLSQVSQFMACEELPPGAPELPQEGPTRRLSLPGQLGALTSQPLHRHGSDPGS
hNav1.5, sequence (Q14524 whole entry): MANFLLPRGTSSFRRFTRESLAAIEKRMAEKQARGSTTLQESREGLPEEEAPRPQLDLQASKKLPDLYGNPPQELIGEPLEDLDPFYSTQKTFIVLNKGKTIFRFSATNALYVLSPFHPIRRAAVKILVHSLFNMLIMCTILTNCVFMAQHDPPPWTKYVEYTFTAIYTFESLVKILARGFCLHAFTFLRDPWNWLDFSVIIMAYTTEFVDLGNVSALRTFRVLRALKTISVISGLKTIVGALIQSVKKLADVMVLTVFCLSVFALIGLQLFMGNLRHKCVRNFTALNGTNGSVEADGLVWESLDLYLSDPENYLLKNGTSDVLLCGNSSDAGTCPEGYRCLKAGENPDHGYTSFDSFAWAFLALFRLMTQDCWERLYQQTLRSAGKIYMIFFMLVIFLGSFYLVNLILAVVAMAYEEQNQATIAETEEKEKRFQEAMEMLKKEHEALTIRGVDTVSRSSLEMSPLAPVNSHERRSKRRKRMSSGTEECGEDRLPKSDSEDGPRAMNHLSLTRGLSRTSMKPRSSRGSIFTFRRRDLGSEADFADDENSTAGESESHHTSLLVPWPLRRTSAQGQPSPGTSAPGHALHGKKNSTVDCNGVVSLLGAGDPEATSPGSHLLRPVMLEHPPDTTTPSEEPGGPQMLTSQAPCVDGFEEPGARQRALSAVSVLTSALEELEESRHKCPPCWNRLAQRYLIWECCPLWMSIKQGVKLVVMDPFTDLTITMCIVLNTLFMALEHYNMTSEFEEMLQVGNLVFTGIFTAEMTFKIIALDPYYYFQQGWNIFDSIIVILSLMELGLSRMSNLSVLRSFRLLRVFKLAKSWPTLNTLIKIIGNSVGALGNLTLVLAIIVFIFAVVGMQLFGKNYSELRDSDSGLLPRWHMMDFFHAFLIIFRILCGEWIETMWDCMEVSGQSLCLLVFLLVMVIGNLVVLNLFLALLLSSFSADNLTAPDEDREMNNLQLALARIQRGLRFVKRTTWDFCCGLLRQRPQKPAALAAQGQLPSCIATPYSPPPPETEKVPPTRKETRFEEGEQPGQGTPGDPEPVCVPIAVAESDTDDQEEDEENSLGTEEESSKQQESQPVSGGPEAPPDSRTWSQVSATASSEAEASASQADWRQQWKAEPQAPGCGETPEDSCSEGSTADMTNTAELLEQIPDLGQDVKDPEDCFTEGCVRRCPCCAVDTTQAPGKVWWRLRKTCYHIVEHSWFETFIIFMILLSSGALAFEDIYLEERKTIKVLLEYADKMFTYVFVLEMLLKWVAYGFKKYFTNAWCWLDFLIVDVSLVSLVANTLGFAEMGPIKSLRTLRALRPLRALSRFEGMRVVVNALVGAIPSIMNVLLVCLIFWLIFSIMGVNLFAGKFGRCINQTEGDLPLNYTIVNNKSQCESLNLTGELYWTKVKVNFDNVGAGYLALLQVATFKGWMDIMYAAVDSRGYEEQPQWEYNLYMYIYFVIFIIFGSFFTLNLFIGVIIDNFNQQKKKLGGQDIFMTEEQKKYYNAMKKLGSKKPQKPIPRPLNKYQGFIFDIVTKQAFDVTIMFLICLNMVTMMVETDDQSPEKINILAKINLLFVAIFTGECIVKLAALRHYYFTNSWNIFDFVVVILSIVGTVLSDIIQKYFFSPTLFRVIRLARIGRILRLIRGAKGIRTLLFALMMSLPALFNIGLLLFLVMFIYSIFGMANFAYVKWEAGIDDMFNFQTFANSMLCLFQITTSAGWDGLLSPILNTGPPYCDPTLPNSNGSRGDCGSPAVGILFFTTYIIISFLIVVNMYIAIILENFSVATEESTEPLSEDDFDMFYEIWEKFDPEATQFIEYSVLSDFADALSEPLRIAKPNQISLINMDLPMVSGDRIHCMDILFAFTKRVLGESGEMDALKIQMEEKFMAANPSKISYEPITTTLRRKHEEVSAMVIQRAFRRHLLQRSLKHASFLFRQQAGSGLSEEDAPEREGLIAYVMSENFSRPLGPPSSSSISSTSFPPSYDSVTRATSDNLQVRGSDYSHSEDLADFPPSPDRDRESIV

| Structure (SMILES) | hSLO3 current in the presence of compound, % of control (human SLO3 and LRRC52) | IC50 (CatSper [1]) | inhibition at 10 µM (hCav1.2) | IC50 at 3 h [2] | IC50 at 7 h [3] | inhibition at 10 µM (hNav1.5) | inhibition at 10 µM (CatSper [5]; [10]) | inhibition at 10 µM (CatSper [5]; [11]) | other results |
| --- | --- | --- | --- | --- | --- | --- | --- | --- | --- |
| NC(N)=NC(=O)c1nc(Cl)c(N2CCCCCC2)nc1N [1 a, 3‐Amino‐5‐(azepan‐1‐yl)‐6‐chloro‐N‐(diaminomethylene)pyrazine‐2‐carboxamide] | 101.5±6.4 % of control | 5.4 ± 0.6 µM | 4% | > 100 µM | > 100 µM | 68% | – | – | inhibition at 10 µM (human SLO3 and LRRC52): -2%; inhibition at 10 µM (hERG): 92% |
| N=C(N)NC(=O)c1nc(Cl)c(N)nc1N [1 d, amiloride, reference compound] | – | > 100 µM | – | – | – | – | – | – | – |
| OC1(c2ccc(Cl)cc2)CCN(Cc2c[nH]c3ccccc23)CC1 [2 a, 4‐(4‐Chlorophenyl)‐1‐(1H‐indol‐3‐ylmethyl)‐4‐piperidinol] | – | 7.5 ± 1.3 µM | 39% | > 100 µM | > 100 µM | 77% | 65% | 73% | Inhibition of PGE1-induced HAM (human sperm [4]): greatly reduced HAM; inhibition at 10 µM (hERG): 100%; Effect on IMR‐90 viability (IMR‐90 fibroblasts): reduce viability slightly |
| c1ccc(CN2CCC(c3c[nH]c4ccccc34)CC2)cc1 [2 l, 3‐(1‐benzylpiperidin‐4‐yl)‐1H‐indole] | – | > 100 µM | – | – | – | – | – | – | – |
| Cc1cc(C)c2nc(C)cc(NCCc3ccccc3)c2c1 [3 a, 2,6,8‐Trimethyl‐N‐(2‐phenylethyl)‐4‐quinolinamine] | 58.5±12.5 % of control | 3.6 ± 0.6 µM | 10% | > 100 µM | 96 ± 5 µM | 94% | – | 96% | inhibition at 10 µM (human SLO3 and LRRC52): 42%; inhibition at 10 µM (hERG): 100%; Inhibition (block) of the inward ICatSper (CatSper [5]): near complete inhibition |
| O=C(Nc1cccc(C(F)(F)F)c1)N1CCN(c2cccc(C(F)(F)F)c2)CC1 [4 a, N ,4‐Bis(3‐(trifluoromethyl)phenyl)piperazine‐1‐carboxamide] | – | 4.9 ± 0.6 µM | 65% | > 100 µM | > 100 µM | 95% | 84% | 83% | Reduction of progesterone-induced HAM (human sperm [6]): statistically significant; hSLO3 current in the presence of compound, % of control (human SLO3 and LRRC52; 10 µM): 24.6±9.1 % of control and 25 % of control; inhibition at 10 µM (human SLO3 and LRRC52): 75%; Progressive motility (CASA) (human sperm [7]): substantially reduced; Total motility (CASA) (human sperm [7]): substantially reduced |
| N=c1n(CCN2CCCCC2)c2ccccc2n1CC(O)c1cccc(Br)c1 (stereo not drawn) [5 f, 1‐(3‐Bromophenyl)‐2‐(2‐imino‐3‐(2‐(piperidin‐1‐yl)ethyl)‐2,3‐dihydro‐1H‐benzo[d]imidazol‐1‐yl)ethan‐1‐ol] | 83.2±7.8 % of control | 3.4 ± 0.4 µM | – | > 100 µM | 83 ± 14 µM | – | 47% | – | Progressive motility (CASA) (human sperm [7]): substantially reduced; Total motility (CASA) (human sperm [7]): substantially reduced; Reversibility of ICatSper block on washout (CatSper [5]; washed out with CsDVF after 10 μM compound): apparent irreversible loss of channel function |
| CN1CCCC(n2nc(Cc3ccc(Cl)cc3)c3ccccc3c2=O)CC1 (stereo not drawn) [6 a, azelastine, reference compound] | – | 5.4 ± 0.4 µM | – | – | – | – | – | – | – |
| O=c1c2ccccc2c(Cc2ccc(Cl)cc2)nn1C1CCCNCC1 (stereo not drawn) [6 b, 2‐(Azepan‐4‐yl)‐4‐(4‐chlorobenzyl)phthalazin‐1(2H)‐one] | 66.3±8.5 % of control | 8.3 ± 1.1 µM | – | 84 ± 10 µM | 68 ± 5 µM | – | – | 100% | Reduction of progesterone-induced HAM (human sperm [6]): statistically significant; Inhibition (block) of the inward ICatSper (CatSper [5]): near complete inhibition; Effect on IMR‐90 viability (IMR‐90 fibroblasts): reduce viability slightly |
| CCN(CC)CCNC(=O)C1CCN(c2ccc3nnc(-c4cccc(C)c4)n3n2)CC1 [7 a, N ‐(2‐(Diethylamino)ethyl)‐1‐(3‐(m–tolyl)‐[1,2,4]triazolo[4,3‐b]pyridazin‐6‐yl)piperidine‐4‐carboxamide] | – | 20 ± 1 µM | -9% | > 100 µM | > 100 µM | – | 89% | – | Reduction of progesterone-induced HAM (human sperm [6]): statistically significant; hSLO3 current in the presence of compound, % of control (human SLO3 and LRRC52; 10 µM): 37.5±5.6 % of control and 38 % of control; Progressive motility (CASA) (human sperm [7]): substantially reduced; Total motility (CASA) (human sperm [7]): substantially reduced |
| COCC(=O)O[C@]1(CCN(C)CCCc2nc3ccccc3[nH]2)CCc2cc(F)ccc2[C@@H]1C(C)C [Mibefradil, reference compound] | – | – | – | 25 ± 2 µM | 22 ± 1 µM | – | – | – | Reversibility of CatSper block (CatSper [8]): irreversible loss of channel function; Separation between potencies for blocking calcium influx and cytotoxicity (human sperm [9]): low separation |
